Results taken from ChEMBL document CHEMBL1926680, “The de-guanidinylated derivative of peramivir remains a potent inhibitor of influenza neuraminidase” (Bioorg Med Chem Lett, 2011).
Activity calls are given as the source filed them. No cut-off for these calls is given here.

Tests used:
Influenza A virus [1] = assay: Antiviral activity against NP40-inactivated Influenza A virus (A/Brisbane/59/2007(H1N1)) preincubated with virus for 10 mins by viral hemagglutinination titter assay; format: functional, organism-based
How it was run: (§1)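 Inhibitor dilutions were incubated for 10 min at room temperature with 0.2% NP40-inactivated virus, diluted to match the activity of 1000 ng/mL recombinant enzyme stock. The 4-methylumbelliferyl sialic acid substrate was then added in Tris/CaCl2/NaCl buffer, pH 7.5. Neuraminidase activity was read fluorimetrically (ex 365, em 445 nm), and IC50 was taken from the dose–response curve.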

[2] = molecular target: Neuraminidase (Influenza A virus (strain A/Brevig Mission/1/1918 H1N1) (Influenza Avirus (strain A/South Carolina/1/1918 H1N1)), UniProt Q9IGQ6); assay: Inhibition of Influenza A virus (A/Brevig Mission/1/1918(H1N1)) recombinant soluble neuraminidase using 2'-4(methylumbelliferyl)-alpha-D-N-acetylneuraminic acid substrate by fluorimetric assay
How it was run: (§2)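 Recombinant soluble neuraminidase (400 ng/mL final) in 50 mM Tris, 5 mM CaCl2, 200 mM NaCl, pH 7.5, was mixed with a range of inhibitor concentrations and 2'-4-methylumbelliferyl substrate (200 µM final, 1.5% total DMSO). Fluorescence (ex 365 nm, em 445 nm) was followed over 5 min, and IC50 was taken from the full dose–response curve.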

[3] = molecular target: Neuraminidase (Influenza A virus (strain A/Brevig Mission/1/1918 H1N1) (Influenza Avirus (strain A/South Carolina/1/1918 H1N1))) (UniProt Q9IGQ6); assay: Inhibition of Influenza A virus (A/Brevig Mission/1/1918(H1N1)) recombinant neuraminidase by dose responsive study; how it was run: as §2
[4] = molecular target: Neuraminidase (Influenza A virus) (UniProt B4URF0); assay: Inhibition of NP40-inactivated Influenza A virus (A/Brisbane/59/2007(H1N1)) neuraminidase after 10 mins by dose responsive study; how it was run: as §1
[5] = molecular target: Neuraminidase (Influenza A virus (strain A/Brevig Mission/1/1918 H1N1) (Influenza Avirus (strain A/South Carolina/1/1918 H1N1))) (UniProt Q9IGQ6); assay: Competitive inhibition of Influenza A virus (A/Brevig Mission/1/1918(H1N1)) recombinant soluble neuraminidase at 0.7 to 3 nM using 2'-4(methylumbelliferyl)-alpha-D-N-acetylneuraminic acid substrate by fluorimetric based Lineweaver-Burk plot analysis
How it was run: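 Recombinant soluble neuraminidase (1000 ng/mL stock, 400 ng/mL in well) in 50 mM Tris pH 7.5, 200 mM NaCl, 5 mM CaCl2. The 4-methylumbelliferyl sialic acid substrate working solution was serially diluted in buffer with 4% DMSO. Reaction progress was read by fluorescence (ex 365, em 445 nm) over 10 min across several substrate and inhibitor concentrations. Substrate-only controls were run.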

[6] = molecular target: Neuraminidase (Influenza A virus (strain A/Brevig Mission/1/1918 H1N1) (Influenza Avirus (strain A/South Carolina/1/1918 H1N1))) (UniProt Q9IGQ6); assay: Competitive inhibition of Influenza A virus (A/Brevig Mission/1/1918(H1N1)) recombinant soluble neuraminidase at 0.7 to 3 nM using 2'-4(methylumbelliferyl)-alpha-D-N-acetylneuraminic acid substrate by fluorimetric based Michaelis-Menten equation analysis
How it was run: (§3)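 For kinetics, substrate working solution was serially diluted in assay buffer (50 mM Tris, 5 mM CaCl2, 200 mM NaCl, pH 7.5) containing 4% DMSO. Recombinant soluble neuraminidase reaction progress was followed fluorimetrically (ex 365, em 445 nm) for 10 min at several substrate and inhibitor concentrations to derive Ki.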

Influenza A virus [7] = assay: Antiviral activity against NP40-inactivated Influenza A virus (A/Brisbane/59/2007(H1N1)) preincubated with virus for 2 hrs by viral hemagglutinination titter assay; format: functional, organism-based
How it was run: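 The virus assay used 0.2% NP40-inactivated virus, diluted to match the activity of 1000 ng/mL recombinant enzyme stock, with inhibitor preincubation lengthened to 2 h at room temperature before the 4-methylumbelliferyl substrate was added. Reaction was in pH 7.5 Tris/CaCl2/NaCl buffer, with fluorescence read at ex 365/em 445 nm. IC50 came from dose–response.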

[8] = molecular target: Neuraminidase (Influenza A virus (strain A/Brevig Mission/1/1918 H1N1) (Influenza Avirus (strain A/South Carolina/1/1918 H1N1))) (UniProt Q9IGQ6); assay: Competitive inhibition of Influenza A virus (A/Brevig Mission/1/1918(H1N1)) recombinant soluble neuraminidase at 3.75 to 15 nM using 2'-4(methylumbelliferyl)-alpha-D-N-acetylneuraminic acid substrate by fluorimetric based Lineweaver-Burk plot analysis; how it was run: as §3
[9] = molecular target: Neuraminidase (Influenza A virus (strain A/Brevig Mission/1/1918 H1N1) (Influenza Avirus (strain A/South Carolina/1/1918 H1N1))) (UniProt Q9IGQ6); assay: Competitive inhibition of Influenza A virus (A/Brevig Mission/1/1918(H1N1)) recombinant soluble neuraminidase at 3.75 to 15 nM using 2'-4(methylumbelliferyl)-alpha-D-N-acetylneuraminic acid substrate by fluorimetric based Michaelis-Menten equation analysis; how it was run: as §3
Neuraminidase = Neuraminidase (Influenza A virus, UniProt B4URF0); assay: Inhibition of influenza A virus neuraminidase
Sequence of Neuraminidase (B4URF0 whole entry): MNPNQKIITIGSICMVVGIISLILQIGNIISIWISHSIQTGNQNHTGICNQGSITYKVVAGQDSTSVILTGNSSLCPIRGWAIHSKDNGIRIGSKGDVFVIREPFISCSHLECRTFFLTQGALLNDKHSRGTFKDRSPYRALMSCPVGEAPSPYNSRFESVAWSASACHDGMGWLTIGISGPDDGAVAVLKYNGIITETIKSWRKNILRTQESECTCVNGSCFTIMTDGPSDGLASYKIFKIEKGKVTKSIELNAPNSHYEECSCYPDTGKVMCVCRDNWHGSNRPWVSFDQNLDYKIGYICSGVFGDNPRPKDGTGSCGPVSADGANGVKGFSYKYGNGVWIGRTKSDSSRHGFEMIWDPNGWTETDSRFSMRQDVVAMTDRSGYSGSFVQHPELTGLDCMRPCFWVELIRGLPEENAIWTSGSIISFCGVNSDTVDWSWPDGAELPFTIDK

Sequence of Neuraminidase (Influenza A virus (strain A/Brevig Mission/1/1918 H1N1) (Influenza Avirus (strain A/South Carolina/1/1918 H1N1))) (Q9IGQ6 whole entry): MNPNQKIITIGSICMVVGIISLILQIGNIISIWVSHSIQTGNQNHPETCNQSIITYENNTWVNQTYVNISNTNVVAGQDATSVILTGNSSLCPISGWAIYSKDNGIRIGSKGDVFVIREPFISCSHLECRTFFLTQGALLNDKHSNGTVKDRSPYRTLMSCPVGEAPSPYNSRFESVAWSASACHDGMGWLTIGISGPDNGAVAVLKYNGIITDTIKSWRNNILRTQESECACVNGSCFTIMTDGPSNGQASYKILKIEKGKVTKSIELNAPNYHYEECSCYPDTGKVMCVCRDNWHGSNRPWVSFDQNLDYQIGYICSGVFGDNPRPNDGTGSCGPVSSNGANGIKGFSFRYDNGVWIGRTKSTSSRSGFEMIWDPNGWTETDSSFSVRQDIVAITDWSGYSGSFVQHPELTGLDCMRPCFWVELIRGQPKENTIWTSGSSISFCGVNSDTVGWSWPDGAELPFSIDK
Sequence of Neuraminidase (Influenza A virus (strain A/Brevig Mission/1/1918 H1N1) (Influenza Avirus (strain A/South Carolina/1/1918 H1N1)), UniProt Q9IGQ6) (Q9IGQ6 whole entry): as above
Sequence of Neuraminidase (Influenza A virus) (B4URF0 as listed by the source): as the sequence (B4URF0 whole entry) above

SMILES | IC50 (Influenza A virus [1]) | IC50 [2] | Ki [2] | inhibition [3] | inhibition [4] | IC50 (Neuraminidase) | other results
CCC(CC)[C@H](NC(C)=O)[C@@H]1[C@H](O)[C@@H](C(=O)O)C[C@H]1NC(=N)N [PERAMIVIR ANHYDROUS] | 0.00086 µM | 0.0034 µM | 0.00083 µM | Dose-dependent effect | Dose-dependent effect |  | inhibition [5]: Active; inhibition [6]: Active
N=C(N)N[C@H]1CC[C@@](O)(C(=O)O)C1 |  | 4000 µM |  |  |  |  | 
CCC(CC)[C@H](NC(C)=O)[C@@H]1[C@H](O)[C@@H](C(=O)O)C[C@H]1N | 0.0073 µM | 0.0177 µM | 0.0075 µM | Dose-dependent effect | Dose-dependent effect |  | IC50 (Influenza A virus [7]): 0.0022 µM; inhibition [8]: Active; inhibition [9]: Active
CCOC(=O)C1=C[C@@H](OC(CC)CC)[C@H](NC(C)=O)[C@@H](NC(=N)N)C1 |  |  |  |  |  | 0.0005 µM | 
N[C@H]1CC[C@@](O)(C(=O)O)C1 |  | 37000 µM |  |  |  |  | 
CCOC(=O)C1=C[C@@H](OC(CC)CC)[C@H](NC(C)=O)[C@@H](N)C1 [OSELTAMIVIR] |  |  |  |  |  | 0.001 µM | 
